From ChEMBL document CHEMBL4196178, “Structure-Based Drug Design of Potent Pyrazole Derivatives against Rhinovirus Replication” (J Med Chem, 2018)
The source made the active and inactive calls. The calls are words filed in the database; no cut-off is given here.

Key:
[1] = Cytotoxicity against human HeLa Rh cells assessed as reduction in cell viability after 3 days by MTS assay; format: cell-based
[2] = Selectivity index, ratio of CC50 for human HeLa Rh cells to EC50 for Rhinovirus B14 capsid infected in human HeLa Rh cells; format: toxicity, cell-based; conditions: read-out: Ratio CC50/EC50
How it was run: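 SI = CC₅₀/EC₅₀ for RV-B14 in HeLa Rh cells, both from the same 3-day 35 °C MTS CPE assay. CC₅₀ was obtained by light-microscope scoring of compound-treated uninfected cells, and EC₅₀ from MTS dose-response. Both values were derived by logarithmic interpolation and reported as median ± median absolute deviation.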

rhinovirus B14 [3] = assay: Antiviral activity against Rhinovirus B14 infected in human HeLa Rh cells assessed as reduction in viral replication at 1 uM administered at the time of infection measured after 8 hrs post infection by RT-qPCR analysis; format: functional, organism-based
How it was run: (§1)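 HeLa Rh cells adhered overnight, then given 1 µM compound 2 h before, at, or 2, 4 or 6 h after RV-B14 infection. Untreated infected cells served as controls. Cells lysed at 8 h post-infection, DNases heat-inactivated at 75 °C for 15 min. Intracellular viral RNA measured by SYBR one-step qRT-PCR against a gBlock standard series, reported as genome equivalents per sample.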

rhinovirus B14 [4] = assay: Antiviral activity against Rhinovirus B14 infected in human HeLa Rh cells assessed as reduction in viral replication at 1 uM administered at >= 2 hrs post infection measured after 8 hrs post infection by RT-qPCR analysis; format: functional, organism-based; how it was run: as §1
CHO-K1 [5] = assay: Genotoxicity in CHOK1 cells assessed as increase in micronucleated cell rates at 1 to 100 uM after 3 hrs in presence of Sprague-Dawley rat S9 fraction and cytokinesis blocking agent cytochalasin B by Giemsa-staining based assay; format: toxicity, Cricetulus griseus; conditions: chinese hamster, s9, 3 h
How it was run: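 CHO-K1 cells were seeded at 100,000 cells/ml and pre-incubated 24 h. S9 mix from Aroclor 1254-treated male Sprague-Dawley rat liver (1% S9, 0.5 mM G6P, 0.4 mM NADP) was added at 10%, and compound (1–100 μM) was given in duplicate for 3 h at 37 °C. Controls were medium, 1% DMSO and benzo-a-pyrene 5 µg/ml. Cells then had 21 h in 3 µg/ml cytochalasin B and Giemsa staining. Micronuclei were counted in 1000 binucleated cells per well at doses with CI% decrease <55 ± 5%, and compared by χ² test.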

CHO-K1 [6] = assay: Genotoxicity in CHOK1 cells assessed as increase in micronucleated cell rates at 1 to 100 uM after 3 hrs in absence of Sprague-Dawley rat S9 fraction and presence of cytokinesis blocking agent cytochalasin B by Giemsa-staining based assay; format: toxicity, Cricetulus griseus; conditions: chinese hamster, cho-k1, 3 h
How it was run: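 CHO-K1 cells were seeded at 100,000 cells/ml and pre-incubated 24 h, then exposed in duplicate to compound (1–100 μM) for 3 h at 37 °C without S9. Controls were medium, 1% DMSO and mitomycin C 0.6 µg/ml. Cells then had 21 h in 3 µg/ml cytochalasin B, followed by methanol fixation and 10% Giemsa. Micronuclei were counted in 1000 binucleated cells per well, restricted to doses with CI% decrease <55 ± 5%, and compared by χ² test.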

[7] = target: T1, VP1 capsid protein (Human rhinovirus sp.) (UniProt Q7T664); assay: Inhibition of Rhinovirus B14 capsid infected in human HeLa Rh cells assessed as reduction in viral replication at 1 uM administered 2 hrs before infection measured after 8 hrs post infection by RT-qPCR analysis; format: cell-based; how it was run: as §1
T1 sequence (whole entry): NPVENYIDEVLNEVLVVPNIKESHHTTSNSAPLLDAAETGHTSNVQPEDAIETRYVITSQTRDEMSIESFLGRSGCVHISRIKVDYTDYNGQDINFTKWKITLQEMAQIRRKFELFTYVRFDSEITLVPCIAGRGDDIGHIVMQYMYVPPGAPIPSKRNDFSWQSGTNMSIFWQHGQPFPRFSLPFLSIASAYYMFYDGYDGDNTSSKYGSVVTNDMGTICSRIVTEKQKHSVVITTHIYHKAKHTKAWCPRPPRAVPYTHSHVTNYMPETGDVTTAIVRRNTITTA

[8] = target: T1, VP1 capsid protein (Human rhinovirus sp.); assay: Inhibition of Rhinovirus B14 capsid infected in human HeLa Rh cells assessed as number of wells with full cytopathic effect at 4 times EC50 concentration after 1st passage measured after 3 days by MTS assay relative to control; format: cell-based; set-up: scale not given: the % may be the effect or the level left
How it was run: (§2)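 Confluent HeLa cells were infected with wild-type RV-B14 with compound present at 1x, 2x or 4x in vitro EC₅₀, n=4 wells. Supernatant was diluted 1:10 onto fresh HeLa cells with compound, for four passages. Value is percentage of wells with full CPE.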

[9] = target: T1, VP1 capsid protein (Human rhinovirus sp.); assay: Inhibition of Rhinovirus B14 capsid infected in human HeLa Rh cells assessed as number of wells with full cytopathic effect at 4 times EC50 concentration after 4th passage measured after 3 days by MTS assay relative to control; format: cell-based; set-up: scale not given: the % may be the effect or the level left; how it was run: as §2
[10] = target: T1, VP1 capsid protein (Human rhinovirus sp.); assay: Inhibition of Rhinovirus B14 capsid infected in human HeLa Rh cells assessed as number of wells with full cytopathic effect at EC50 concentration after 1st passage measured after 3 days by MTS assay relative to control; format: cell-based; set-up: scale not given: the % may be the effect or the level left; how it was run: as §2
[11] = target: T1, VP1 capsid protein (Human rhinovirus sp.); assay: Inhibition of Rhinovirus B14 capsid infected in human HeLa Rh cells assessed as number of wells with full cytopathic effect at 2 times EC50 concentration after 4th passage measured after 3 days by MTS assay relative to control; format: cell-based; set-up: scale not given: the % may be the effect or the level left; how it was run: as §2
[12] = target: T1, VP1 capsid protein (Human rhinovirus sp.); assay: Inhibition of Rhinovirus B14 capsid infected in human HeLa Rh cells assessed as number of wells with full cytopathic effect at 2 times EC50 concentration after 3rd passage measured after 3 days by MTS assay relative to control; format: cell-based; set-up: scale not given: the % may be the effect or the level left; how it was run: as §2
[13] = target: T1, VP1 capsid protein (Human rhinovirus sp.); assay: Inhibition of Rhinovirus B14 capsid infected in human HeLa Rh cells assessed as number of wells with full cytopathic effect at EC50 concentration after 4th passage measured after 3 days by MTS assay relative to control; format: cell-based; set-up: scale not given: the % may be the effect or the level left; how it was run: as §2
[14] = target: T1, VP1 capsid protein (Human rhinovirus sp.); assay: Inhibition of Rhinovirus B14 capsid infected in human HeLa Rh cells assessed as number of wells with full cytopathic effect at 2 times EC50 concentration after 1st passage measured after 3 days by MTS assay relative to control; format: cell-based; set-up: scale not given: the % may be the effect or the level left; how it was run: as §2
[15] = target: T1, VP1 capsid protein (Human rhinovirus sp.); assay: Inhibition of Rhinovirus B14 capsid infected in human HeLa Rh cells assessed as number of wells with full cytopathic effect at EC50 concentration after 2nd passage measured after 3 days by MTS assay relative to control; format: cell-based; set-up: scale not given: the % may be the effect or the level left; how it was run: as §2
[16] = target: T1, VP1 capsid protein (Human rhinovirus sp.); assay: Inhibition of Rhinovirus B14 capsid infected in human HeLa Rh cells assessed as number of wells with full cytopathic effect at EC50 concentration after 3rd passage measured after 3 days by MTS assay relative to control; format: cell-based; set-up: scale not given: the % may be the effect or the level left; how it was run: as §2
rhinovirus B14 [17] = assay: Inhibition of Rhinovirus B14 capsid infected in human HeLa Rh cells assessed as number of wells with full cytopathic effect at 4 times EC50 concentration after 2nd passage measured after 3 days by MTS assay relative to control; format: functional; set-up: scale not given: the % may be the effect or the level left; how it was run: as §2
[18] = target: T1, VP1 capsid protein (Human rhinovirus sp.); assay: Inhibition of Rhinovirus B14 capsid infected in human HeLa Rh cells assessed as number of wells with full cytopathic effect at 4 times EC50 concentration after 3rd passage measured after 3 days by MTS assay relative to control; format: cell-based; set-up: scale not given: the % may be the effect or the level left; how it was run: as §2
[19] = target: T1, VP1 capsid protein (Human rhinovirus sp.); assay: Inhibition of Rhinovirus B14 capsid infected in human HeLa Rh cells assessed as number of wells with full cytopathic effect at 2 times EC50 concentration after 2nd passage measured after 3 days by MTS assay relative to control; format: cell-based; set-up: scale not given: the % may be the effect or the level left; how it was run: as §2

Work on `O=[N+]([O-])c1cc(Cl)ccc1CC(O)c1ccc(-n2cccn2)cc1` (racemic) yielded a CC50 at 72 h [1] greater than 100 µM and a selectivity ratio [2] greater than 781.
In the case of `Cn1cc(-c2ccc(C[C@@H](O)c3ccc(-n4cncn4)cc3)c([N+](=O)[O-])c2)cn1`, the CC50 at 72 h [1] was greater than 342 µM.
With `Cn1cc(-c2ccc(C[C@H](O)c3ccc(-n4cccn4)cc3)c([N+](=O)[O-])c2)cn1` the Activity (rhinovirus B14 [3]) was “Active”, the CC50 at 72 h [1] was greater than 342 µM and the Activity (rhinovirus B14 [4]) was “inactive”. For the same molecule, the Activity (CHO-K1 [5]) was “Non-Toxic”, the Activity (CHO-K1 [6]) was “Non-Toxic” and the inhibition [7] was “Active”. For the same molecule, the selectivity ratio [2] was greater than 9770.
`O=[N+]([O-])c1cc(-c2cncs2)ccc1CC(O)c1ccc(-n2cncn2)cc1` (racemic) gave a CC50 at 72 h [1] of 44 µM and a selectivity ratio [2] of 110.
With `Cn1nc(C(F)(F)F)cc1-c1ccc(CC(O)c2ccc(-c3ccncc3)cc2)c([N+](=O)[O-])c1` (racemic) the CC50 at 72 h [1] was greater than 100 µM and the selectivity ratio [2] was greater than 100.
`O=[N+]([O-])c1cc(Br)ccc1CC(O)c1ccc(-n2cccn2)cc1` (racemic) gave a CC50 at 72 h [1] of 22.5 µM and a selectivity ratio [2] of 90.
For `Cc1cc(CCCOc2c(C)cc(-c3noc(C(F)(F)F)n3)cc2C)on1` [PLECONARIL], the Activity [8] was 0%, the Activity [9] was 25% and the Activity [10] was 0%. The Activity (rhinovirus B14 [3]) was “Active”, the Activity [11] was 100% and the Activity [12] was 100%. For the same molecule, the Activity [13] was 100%, the Activity [14] was 0% and the Activity [15] was 100%. The CC50 at 72 h [1] was greater than 131 µM, the Activity (rhinovirus B14 [4]) was “inactive” and the inhibition [7] was “Active”. The Activity [16] was 100%, the Activity (rhinovirus B14 [17]) was 0% and the selectivity ratio [2] was greater than 4040. It also gave an Activity [18] of 25% and an Activity [19] of 0%.
Work on `COC(=O)c1ccc(CC(O)c2ccc(-c3ccncc3)cc2)c([N+](=O)[O-])c1` (racemic) yielded a CC50 at 72 h [1] greater than 264 µM and a selectivity ratio [2] greater than 41.
With `Cc1noc(C)c1-c1ccc(CC(O)c2ccc(-n3cncn3)cc2)c([N+](=O)[O-])c1` (racemic) the CC50 at 72 h [1] was greater than 256 µM.
`O=[N+]([O-])c1cc(Br)ccc1CC(O)c1ccc(-c2ccncc2)cc1` (racemic) gave a CC50 at 72 h [1] greater than 250 µM and a selectivity ratio [2] greater than 424.
